The values below come from ChEMBL document CHEMBL4052591, “Evaluation of Jatrophane Esters from Euphorbia spp. as Modulators of Candida albicans Multidrug Transporters” (2017).

Values after ≈ are worked out from the molar mass of the structure shown.

Test [1] deals with Saccharomyces cerevisiae. The experiment in a line: Potentiation of fluconazole-induced antifungal activity against Saccharomyces cerevisiae AD1-8u(-) assessed as as ratio of MIC80 of fluconazole in combinantion with compound to MIC80 of fluconazole alone by checkerboard method. The format is functional. The gist of the method:
(§1)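 CLSI checkerboard in YEPD: 10^4 cells per well, grown 48 h at 30 °C, OD read. Fluconazole 0.15−800 μM was crossed with inhibitor 0.15−800 μM. Run on control AD1-8u− and on strains overexpressing CaCdr1p or CaMdr1p. FIC of each agent = MIC in combination / MIC alone; FICI = sum of both FICs.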

Test [2] concerns Candida albicans. Briefly: Inhibition of Candida albicans CDR1 expressed in Saccharomyces cerevisiae AD assessed as potentiation of fluconazole-induced antifungal activity against Saccharomyces cerevisiae AD by checkerboard method. The gist of the method: as §1
The test system of test [3] is Saccharomyces cerevisiae. Briefly: Resistance index, ratio of MIC80 for Saccharomyces cerevisiae AD over-expressing Candida albicans CDR1 to MIC80 for Saccharomyces cerevisiae AD1-8u(-). In kind it is functional. The gist of the method: (§2)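 MIC80 of the transporter-overexpressing strain and the AD1-8u− control strain each measured after 48 h growth at 30 °C over 0.15−80 μM inhibitor, read by OD600. MIC80 is the concentration cutting growth by 80% versus the no-inhibitor control. Resistance index = overexpressing-strain MIC80 divided by control-strain MIC80.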

For test [4], the system named is Saccharomyces cerevisiae. The experiment in a line: Resistance index, ratio of MIC80 for Saccharomyces cerevisiae AD over-expressing Candida albicans MDR1 to MIC80 for Saccharomyces cerevisiae AD1-8u(-). In kind it is functional. The gist of the method:
as §2

Test [5] deals with Candida albicans. The experiment in a line: Inhibition of Candida albicans CDR1 expressed in Saccharomyces cerevisiae AD assessed as ratio of MIC80 of fluconazole in combinantion with compound to MIC80 of fluconazole alone for Saccharomyces cerevisiae AD by checkerboard method. The gist of the method: as §1
Test [6] has as its system Saccharomyces cerevisiae. The experiment in a line: Antifungal activity against Saccharomyces cerevisiae AD1-8u(-) after 48 hrs. In kind it is functional. The gist of the method: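 Growth inhibition of transporter-deleted control S. cerevisiae AD1-8u− over […]; 10^4 cells grown in YEPD for 48 h at 30 °C. OD600 was read and growth without inhibitor was set as 100%. MIC80 is the concentration cutting growth by 80%. Means ± SD from three independent experiments.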

Test [7] deals with Candida albicans. Briefly: Inhibition of Candida albicans CDR1 transporter expressed in Saccharomyces cerevisiae AD cells assessed as nile red accumulation at 70 uM after 30 mins by flow cytometric analysis relative to control. Details: Activity: scale not given: the % may be the effect or the level left. The format is cell-based. The gist of the method:
(§3)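 S. cerevisiae AD strains overexpressing CaCdr1p (AD-CDR1) or CaMdr1p (AD-MDR1) were grown at 30 °C from OD600 0.1 to 0.25. They were resuspended as a 5% suspension in YEPD:water 1:2. Nile Red (7 μM final) was given ± inhibitor (70 μM) for 30 min at 30 °C. Accumulation was read by flow cytometry on 10 000 cells. Means ± SD, three independent experiments.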
A general note: A flow cytometer gives signals particle by particle.

In test [8] the test system is Saccharomyces cerevisiae. The experiment in a line: Potentiation of fluconazole-induced antifungal activity against Saccharomyces cerevisiae AD1-8u(-) by checkerboard method. The format is functional. The gist of the method: as §1
Test [9] relates to Saccharomyces cerevisiae. Briefly: Antifungal activity against Saccharomyces cerevisiae AD over-expressing Candida albicans MDR1 transporter after 48 hrs. In kind it is functional. The gist of the method:
(§4)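 S. cerevisiae AD1-8u− derivative overexpressing the transporter, grown in YEPD at 30 °C. Cells (10^4) incubated 48 h at 30 °C with a range of inhibitor concentrations […]; growth read as OD600. Growth without inhibitor taken as 100%; MIC80 is the concentration decreasing growth by 80%. Means ± SD of three independent experiments.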

Test [10] concerns Candida albicans. The experiment in a line: Inhibition of Candida albicans CDR1 expressed in Saccharomyces cerevisiae AD assessed as ratio of MIC80 of compound in combinantion with fluconazole to MIC80 of compound alone for Saccharomyces cerevisiae AD by checkerboard method. The gist of the method: as §1
Test [11] has as its system Saccharomyces cerevisiae. Briefly: Antifungal activity against Saccharomyces cerevisiae AD over-expressing Candida albicans CDR1 transporter after 48 hrs. In kind it is functional. The gist of the method:
as §4

The subject of test [12] is Candida albicans. Briefly: Inhibition of Candida albicans MDR1 expressed in Saccharomyces cerevisiae AD assessed as ratio of MIC80 of compound in combinantion with fluconazole to MIC80 of compound alone for Saccharomyces cerevisiae AD by checkerboard method. The gist of the method: as §1
Test [13] concerns Candida albicans. The experiment in a line: Inhibition of Candida albicans MDR1 transporter expressed in Saccharomyces cerevisiae AD cells assessed as nile red dye accumulation at 70 uM after 30 mins by flow cytometric analysis relative to control. The format is cell-based. Details: Activity: scale not given: the % may be the effect or the level left. The gist of the method:
as §3

Test [14] relates to Candida albicans. Briefly: Inhibition of Candida albicans MDR1 expressed in Saccharomyces cerevisiae AD assessed as ratio of MIC80 of fluconazole in combinantion with compound to MIC80 of fluconazole alone for Saccharomyces cerevisiae AD by checkerboard method. The gist of the method: as §1
The subject of test [15] is Candida albicans. Briefly: Inhibition of Candida albicans MDR1 expressed in Saccharomyces cerevisiae AD assessed as potentiation of fluconazole-induced antifungal activity against Saccharomyces cerevisiae AD by checkerboard method. The gist of the method:
as §1

The subject of test [16] is Saccharomyces cerevisiae. Briefly: Potentiation of fluconazole-induced antifungal activity against Saccharomyces cerevisiae AD1-8u(-) assessed as ratio of MIC80 of compound in combinantion with fluconazole to MIC80 of compound alone by checkerboard method. In kind it is functional. The gist of the method:
as §1

As usually defined, the MIC80 is an inhibitory concentration at the 80% level, which refers to growth in some studies and to a panel of isolates in others. With `CC(=O)O[C@H]1[C@@H](OC(C)=O)C(C)(C)/C=C/[C@@](C)(O)C(=O)[C@@]2(O)C[C@@](C)(OC(C)=O)[C@H](OC(C)=O)[C@@H]2[C@H]2OC(=O)CC[C@@]2(OC(C)=O)[C@@H]1OC(=O)C(C)C`, the Ratio was determined as 1 with Saccharomyces cerevisiae [1]; 1.04 in the test with Saccharomyces cerevisiae [3]; 1.01 with Saccharomyces cerevisiae [4]; 1 in the test with Candida albicans [5]; 1 in the test on Candida albicans [10]; 0.5 in the test with Candida albicans [12]. Also, the Ratio in the test on Candida albicans [14] was found to be 0.5; with Saccharomyces cerevisiae [16], 1. The fractional inhibitory concentration index (FICI) in the test on Candida albicans [2] worked out at 2; in the test with Saccharomyces cerevisiae [8] it was 2; with Candida albicans [15] it was 1. For the same compound, the MIC80 against Saccharomyces cerevisiae [6] amounted to 682 µM (≈ 515 µg/mL); in the test on Saccharomyces cerevisiae [9], 691 µM (≈ 522 µg/mL); in the test with Saccharomyces cerevisiae [11] it was 711 µM (≈ 537 µg/mL). In addition, the results for the Activity in the test on Candida albicans [7] and with Candida albicans [13] were 85% and 79%, respectively.

For `C=C1[C@@H](OC(C)=O)[C@H]2[C@@H](OC(=O)COC(=O)c3ccccc3)[C@](C)(OC(C)=O)C[C@]2(O)C(=O)[C@@H](C)/C=C/C(C)(C)[C@H](OC(C)=O)[C@H](OC(C)=O)[C@H]1OC(=O)C(C)C`, the Ratio in the test with Saccharomyces cerevisiae [1] was found to be 1; in the test with Saccharomyces cerevisiae [3] it was 1.2; in the test with Saccharomyces cerevisiae [4], 1.2; with Candida albicans [5], 0.2; in the test with Candida albicans [10], 1; in the test with Candida albicans [12] it was 1. Also, the Ratio in the test with Candida albicans [14] and in the test on Saccharomyces cerevisiae [16] was 1 throughout. In addition, the fractional inhibitory concentration index (FICI) in the test on Candida albicans [2] came out at 1.2; in the test on Saccharomyces cerevisiae [8], 2; in the test on Candida albicans [15], 2. Besides, the figures for the MIC80 with Saccharomyces cerevisiae [6], in the test with Saccharomyces cerevisiae [9] and with Saccharomyces cerevisiae [11] were 324 µM (≈ 259 µg/mL), 411 µM (≈ 329 µg/mL) and 416 µM (≈ 333 µg/mL), respectively. Besides, the Activity in the test with Candida albicans [7] amounted to 92%.

For `C=C1[C@@H](OC(=O)C(C)CC)[C@H]2[C@@H](O)[C@](C)(OC(C)=O)C[C@]2(O)C(=O)[C@@H](C)/C=C/C(C)(C)[C@H](OC(C)=O)[C@H](OC(C)=O)[C@H]1OC(=O)c1ccccc1` (some centres not stated), the Ratio with Saccharomyces cerevisiae [1] came out at 1; in the test on Saccharomyces cerevisiae [3] it was 0.9; in the test on Saccharomyces cerevisiae [4] it was 0.87; with Candida albicans [5], 1; in the test with Candida albicans [10], 0.5; in the test with Candida albicans [12], 1. The Ratio in the test with Candida albicans [14] and in the test on Saccharomyces cerevisiae [16] was 1 each time. Besides, the fractional inhibitory concentration index (FICI) with Candida albicans [2] worked out at 1.5; in the test on Saccharomyces cerevisiae [8], 2; in the test with Candida albicans [15], 2. The MIC80 in the test on Saccharomyces cerevisiae [6] is 719 µM (≈ 514 µg/mL); in the test with Saccharomyces cerevisiae [9] it was 629 µM (≈ 450 µg/mL); in the test with Saccharomyces cerevisiae [11], 681 µM (≈ 487 µg/mL). Also, the Activity turned out to be 64% in the test with Candida albicans [7] and 65% in the test with Candida albicans [13].

In the case of `C=C1[C@@H](OC(C)=O)[C@H]2[C@@H](OC(=O)c3ccccc3)[C@@H](C)C[C@]2(O)[C@H](O)[C@H](C)/C=C/C(C)(C)C(=O)[C@H](OC(=O)C(C)C)[C@H]1OC(C)=O`, the Ratio with Saccharomyces cerevisiae [1] was found to be 1; in the test on Saccharomyces cerevisiae [3], 0.9; with Saccharomyces cerevisiae [4], 0.85; with Candida albicans [5], 1; in the test with Candida albicans [10], 1; in the test with Candida albicans [12], 1. For the same compound, the Ratio with Candida albicans [14] and in the test with Saccharomyces cerevisiae [16] was 1 throughout. The fractional inhibitory concentration index (FICI) in the test on Candida albicans [2], in the test with Saccharomyces cerevisiae [8] and in the test with Candida albicans [15] was 2 each time. Also, the MIC80 was found to be 792 µM (≈ 509 µg/mL) in the test on Saccharomyces cerevisiae [6], 679 µM (≈ 436 µg/mL) against Saccharomyces cerevisiae [9] and 710 µM (≈ 456 µg/mL) in the test on Saccharomyces cerevisiae [11]. Moreover, in the test with Candida albicans [13], the Activity stood at 74%.
